Source: PubChem BioAssay
ADAM10 inh – inhibits human ADAM10. inhibition, % at 7 µM. 370,000 compounds, 0.62% hits. recombinant ADAM10, EDANS/DABCYL FRET peptide cleavage, 3 h. O14672. AID 720582;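 active = inhibition above a per-campaign cutoff equal to the mean of compounds falling between control-based bounds plus 3 SD, cut at about 20% in these data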;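 note: 0% = DMSO wells while the 100% control is not disclosed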
Target sequence (O14672 214-748 limits assumed): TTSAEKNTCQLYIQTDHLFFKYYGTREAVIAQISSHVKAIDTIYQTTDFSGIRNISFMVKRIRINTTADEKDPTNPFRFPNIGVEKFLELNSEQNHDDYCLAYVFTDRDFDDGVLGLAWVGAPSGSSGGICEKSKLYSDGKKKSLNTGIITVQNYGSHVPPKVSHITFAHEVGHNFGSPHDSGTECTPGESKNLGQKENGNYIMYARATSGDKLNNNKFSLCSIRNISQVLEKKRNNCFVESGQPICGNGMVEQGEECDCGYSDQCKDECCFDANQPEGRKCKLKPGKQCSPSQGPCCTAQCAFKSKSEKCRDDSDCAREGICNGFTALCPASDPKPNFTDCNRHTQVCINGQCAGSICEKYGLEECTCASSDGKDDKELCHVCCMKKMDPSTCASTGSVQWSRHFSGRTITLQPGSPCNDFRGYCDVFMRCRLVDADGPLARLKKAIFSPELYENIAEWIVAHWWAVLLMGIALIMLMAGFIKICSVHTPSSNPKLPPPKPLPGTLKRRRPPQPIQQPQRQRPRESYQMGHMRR
CaV13 ICDI inh – Disruptors of the CACNA1D IQ motif to Ca2+-dependent inactivation inhibitor domain association, primary screening, Förster resonance energy transfer in intact living … | inhibition, % at 12.3 µM | AID 743397 | HEK cells, CFP/YFP FRET ICDI-IQ, plate reader, 10 min; percent FRET-ratio fall versus neutral wells | 340,000 compounds, 0.098% hits;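 active = mean replicate inhibition of at least 30% and at least 1% of replicates passing that level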;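 note: 0% = median of the neutral control wells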
ADAM17 inh – ADAM17 inhibition, QFRET primary screen. P78536. recombinant ADAM17, EDANS/DABCYL FRET peptide cleavage. inhibition, % at 6.95 µM. 370,000 compounds, 0.83% hits. AID 720648;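 active = inhibition above the mean of compounds lying between control limits plus 3 SD, set per campaign, cut at about 8.5% in these data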;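 note: 0% = DMSO-only wells as the low control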
NRP1-CendR mod – NRP-1/CendR interaction modulation | O14786 | FAM-RPARPAR peptide binding to NRP-1, fluorescence polarization | inhibition, % at 25 µM | 360,000 compounds, 0.85% hits;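 active = inhibition or corrected inhibition above about 18%, plus a signal ratio from 0.5 to 1.5, limit read from the data, passing the limit was not always enough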
FAS TE block – blocks the thioesterase domain of human fatty acid synthase | inhibition, % at 15 µM | recombinant FAS-TE, OMFH fluorogenic substrate, fluorescence endpoint | 360,000 compounds, 0.67% hits;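 active = compounds whose normalised, plate-corrected inhibition of enzyme fluorescence in the single-dose primary screen is 50% or more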;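 note: 0% = DMSO with enzyme and 100% = substrate without enzyme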
Arrestin-AP2 inh – human beta-arrestin and AP2 interaction inhibition | FITC-arrestin peptide / GST-AP2 beads, flow cytometry; AP2 beta2 appendage carries R879A mutation | AID 504490 | 340,000 compounds, 0.31% hits | inhibition, % at 10 µM;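 active = inhibition above a set limit, near 3 SD of compounds lacking own fluorescence, cut at about 54% in these data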;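 note: plate controls were DMSO wells for no effect and 5 µM unlabelled arrestin peptide for full effect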
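System: GST-tagged AP2 beta2-adaptin appendage (R879A) on 4 µm glutathione beads / Reagent: FITC-arrestin peptide, 50 nM / Detection: HyperCyt-sampled flow cytometry, FL1 channel, ex 488/em 535 nm / Timing: 12 min plus 1 h, RT / Buffer or medium: PBS plus Tween 20 (0.05%) and BSA (0.1%)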
FAS-TE conf – FAS thioesterase (human) inhibition, confirmation | AID 624325 | shares compounds with FAS TE block | 2,300 compounds, 45% hits | recombinant FAS-TE, OMFH fluorogenic substrate, fluorescence | inhibition, % at 15 µM;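 active = compounds inhibiting the enzyme by at least 50% at 15 µM in any one of the replicates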;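 note: 0% = enzyme with DMSO only and 100% = wells lacking enzyme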
* = called active by the depositor; i = inactive; x = no result given. A selection: hits, their analogues and other compounds. The true share with any hit is near 2.9%.

SMILES	ADAM10 inh	CaV13 ICDI inh	ADAM17 inh	NRP1-CendR mod	FAS TE block	Arrestin-AP2 inh	FAS-TE conf
Cc1c(NC(=S)N/N=C/C=C/c2ccccc2)c(=O)n(-c2ccccc2)n1C	12	-2	5	9	-3	-3	x
C#CCNC(=O)C[C@H]1C[C@@]2(C(=O)OC)C(=C[C@H](C3CCCC3)O[C@@H]2C)N(Cc2ccccc2)C1=O	-1	-8	-2	x	x	x	x
CCOC(=O)c1ccc(Nc2nc(N3CCOCC3)nc(N3CCOCC3)n2)cc1	-10	-3	-3	1	51*	3	14
Cc1ccc(Nc2ncccc2C(=O)NCc2cccs2)c(C)c1	10	-4	3	-21	24	8	x
O=C(COC(=O)c1cc([N+](=O)[O-])ccc1N1CCOCC1)Nc1ccc(Cl)cc1	12	-3	6	-6	81*	-7	49*
CCOC1=C2[C@H](c3ccc(Cl)cc3)N(S(=O)(=O)c3ccc(C)cc3)C[C@H]2n2c(=O)n(-c3ccccc3)c(=O)n2C1	-3	-6	-4	15	56*	x	13
O=C(NCCCCc1ccccc1)c1cc([N+](=O)[O-])cc([N+](=O)[O-])c1	-4	-2	-1	9	52*	4	53*
Cc1ccccc1CNC(=O)c1ccc2sc([C@H]3C[C@H](O)[C@@H](CO)O3)nc2c1	-8	-5	-4	-2	-4	x	x
O=C(COc1ccc2c3c(c(=O)oc2c1)CCC3)N1CCN(c2ccccc2)CC1	-34	-4	-9	5	50*	4	34*
NC(=O)CC1(c2ccccc2)CCCCC1	-1	-5	-5	9	-6	x	x
CC(C)c1ccc(S(=O)(=O)c2nnn3c2nc(NCC2CCCO2)c2ccccc23)cc1 (stereo not given)	x	x	x	8	74*	20	80*
O=Cc1s/c(=N\S(=O)(=O)c2ccccc2)n(CCCCl)c1Cl	9	-6	2	-23	76*	1	83*
COC(=O)[C@]12CCCCC=C1N(CCc1ccc(OC)c(OC)c1)C(=O)[C@H](CC(=O)N1CCCCC1)C2	-17	-8	-4	-4	x	x	x
CCOc1ccc(NS(=O)(=O)c2cc(C(=O)N3CCCC3)ccc2Cl)cc1	-2	-11	4	4	-1	1	x
COc1ccc(C2c3ccccc3NC3C2C(=O)N(Cc2ccc(OC)cc2OC)[C@H]3Cc2ccccc2)cc1 (stereo not given in full)	-9	x	-9	x	x	x	x
O=C(c1nn2c(C(F)(F)F)cc(-c3cccs3)nc2c1Cl)N1CCCc2ccccc21	-5	-49	-1	-1	68*	-133	-3
O=C(NCc1ccccc1Cl)[C@H]1CCCN1C(=O)[C@H]1CCCN1C(=O)c1cccc2ccccc12	-4	-5	-3	5	-9	x	x
CCOC1=C2CN(S(=O)(=O)c3ccc(C)cc3)[C@H](c3ccccc3)C[C@H]2n2c(=O)n(-c3ccccc3)c(=O)n2C1	2	-6	0	15	70*	x	14
O=C1OCCN1C(=O)[C@H]1[C@H](c2ccc(Cl)cc2)C(c2ccccc2)=NN1c1ccc(Br)cc1	i	-5	-243	2	81*	-1	39
COC(=O)[C@@]12CCCCN1[C@H](c1ccc(-c3ccc(F)cc3)cc1)[C@@H]1C(=O)N(C)C(=O)[C@@H]12	7	-11	2	12	33	15	x
O=C(CCNc1ccc(Br)cc1)c1cccc([N+](=O)[O-])c1	12	-6	-3	-2	64*	16	53*
CC(NC(=O)C12CC3CC(CC(C3)C1)C2)C(=O)N/N=C/C1=C(N2CCOCC2)C(=C\c2ccccc2)/CC1 (stereo not given)	0	-2	0	-2	71*	-7	9
O=C(c1ccccc1)n1ccc(-c2cnc(-c3ccccc3)s2)n1	i	0	-328	5	36	26	x
C[C@H](O)[C@@H]1C(=O)N2CCc3c([nH]c4c(-c5ccccc5)cccc34)[C@@H]2C[C@@H]1N(C)C(=O)c1ccco1	-121	-4	-32	x	x	x	x
C[C@@H]1NS(=O)(=O)c2cccc(Cl)c2O[C@@H]1c1ccccc1	-4	-7	-3	x	x	x	x
SMILES	ADAM10 inh	CaV13 ICDI inh	ADAM17 inh	NRP1-CendR mod	FAS TE block	Arrestin-AP2 inh	FAS-TE conf
O=S(=O)(c1ccc(Cl)cc1)N1CCCC(c2nc(-c3ccc(F)cc3)no2)C1 (stereo not given)	-1	-11	-3	-4	64*	-3	46*
Cc1cccc(OCC(=O)N/N=C/c2cc([N+](=O)[O-])ccc2N2CCOCC2)c1	-2	-1	1	-1	66*	-5	57*
O=c1[nH]c2cc([N+](=O)[O-])c([N+](=O)[O-])cc2[nH]c1=O	-2	6	-2	4	66*	5	73*
CCOc1ccc(Nc2nc3c(C)cccc3cc2C#N)cc1	6	-29	-4	-13	3	1	x
O=C(Nc1cc(Oc2ccc(Cl)cc2)cc([N+](=O)[O-])c1)c1ccco1	0	-5	2	-4	56*	-10	45
CCOc1ccc(Br)cc1S(=O)(=O)Nc1ccc(Cl)c(S(=O)(=O)N(C)C)c1	9	-7	5	-3	26	9	x
CCOC(=O)C1=CCC(c2ccc(N(CC)CC)cc2)N(S(=O)(=O)c2ccc(C)cc2)C1c1ccc([N+](=O)[O-])cc1 (stereo not given)	-8	-6	1	10	x	x	x
O=C(NCCc1ccccc1)OCc1cn(Cc2cccc(C(F)(F)F)c2)nn1	8	x	-1	x	x	x	x
CC(NC(=O)COC(=O)c1cc([N+](=O)[O-])ccc1N1CCOCC1)c1ccc(F)cc1 (stereo not given)	3	-11	1	-3	82*	0	84*
COc1ccc(S[C@]2(C(=O)N(C)C)CC(=O)N(c3ccccc3)[C@@H]2c2ccc(OC)cc2)cc1	4	x	0	x	x	x	x
CCCCN1CC[C@H]2C=CC[C@@H](C(=O)NCCc3ccccc3)[C@H]2C1=O	-1	-11	-3	14	-1	9	x
CC(C(=O)NCc1ccccc1)n1c(-c2ccc3c(c2)CCO3)nc2ccccc21 (stereo not given)	-23	-10	-6	-12	x	x	x
CS(=O)(=O)N1CCc2cc(-c3csc(NC(=O)Cc4ccccc4)n3)ccc21	10	x	8	14	64*	3	58*
COc1cc(/C=C/C(=O)OCC(=O)N(CC(C)C)c2c(N)n(Cc3ccccc3)c(=O)[nH]c2=O)ccc1O	-71	-6	-17	16	-2	0	x
